These results are taken from article PMC6736600 (Cell chemical biology, 2019).

Like-named read-outs stand apart in the source and are kept apart here.

Series [1] addresses N119^3.35A CXCR4 (Homo sapiens, UniProt P61073, N119A). It counts as cell-based. Particulars: for signal as % maximum of the WT signaling levels: N119^3.35A CAM, basal CAM activity roughly 47% of maximum WT response to CXCL12; for functional classification on the N119^3.35A CAM: dose-response without CXCL12, classification at 1 μM by one-way ANOVA vs DMSO.
In series [2] the test system is HIV-1. Particulars: read-out: HIV-1 IC50, cited from earlier work.
For series [3], the system named is N119^3.35S CXCR4 CAM. Conditions: ref Mona et al., 2016; cited from earlier work.
In series [4] the target is human CXCR4 (Homo sapiens, UniProt P61073). Conditions: CXCL12 binding IC50, WT CXCR4, 125I-CXCL12, HEK-293 membranes; ± SD.
Chain of human CXCR4 (P61073 whole entry): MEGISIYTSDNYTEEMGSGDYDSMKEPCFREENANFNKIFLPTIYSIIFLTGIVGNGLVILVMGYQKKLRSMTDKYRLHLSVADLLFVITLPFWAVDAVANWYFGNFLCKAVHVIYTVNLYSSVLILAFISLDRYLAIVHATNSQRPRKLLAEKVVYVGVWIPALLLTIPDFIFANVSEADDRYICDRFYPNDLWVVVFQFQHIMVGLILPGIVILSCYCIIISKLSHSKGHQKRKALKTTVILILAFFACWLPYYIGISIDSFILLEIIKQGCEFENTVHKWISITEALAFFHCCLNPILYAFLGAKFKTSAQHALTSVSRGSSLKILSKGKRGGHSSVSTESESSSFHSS
Series [5] concerns HIV-1 IIIB. Nature of the series: HIV-1 inhibition in TZM-bl reporter cells. Type of series: cell-based. Particulars: read-out: HIV-1 IC50, ± SD. The method in brief: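 TZM-bl cells (HeLa-derived; CD4, CCR5, CXCR4; LTR-driven β-galactosidase and luciferase reporters), 5 × 10³ per well, grown 1–2 days at 37°C, 5% CO2. Serially diluted test compound applied 30 min before infection with HIV-1 IIIB at MOI of one. Reporter activity read per well; IC50 from ≥ three independent experiments, standard deviation given.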

Series [6] can be described thus: Cytotoxicity, methylene blue, 72 hours. Type of series: cell-based. Conditions: human, CEM cells (acute lymphoblastic lymphoma).
Series [7] can be described thus: Cytotoxicity, methylene blue, 72 hours. It counts as cell-based. Particulars: human, TZM-bl cells.
Series [8] has as its system N119^3.35A/S CXCR4 CAMs. Conditions: ref Zhang et al., 2002; cited from earlier work.

Chain of N119^3.35A CXCR4 (P61073 whole entry N119A): as the sequence (P61073 whole entry) above, with N119A counted along it

Regarding `CC1(C)CN2C(CSC(=NC3CCCCC3)NC3CCCCC3)=CSC2=N1` [IT1t, N,N’-dicyclohexylcarbamimidothioic acid (5,6-dihydro-6,6-dimethylimidazo[2,1-b]thiazol-3-yl)methyl ester], in series [1] (1 μM, p < 0.0001), the “effect on N119^3.35A signaling levels vs DMSO” value is on record as “significantly reduced signaling levels”. In series [1], the “signal as % maximum of the WT signaling levels” value is listed as ~ 25% and the “functional classification on the N119^3.35A CAM” value is “inverse agonism”. The IC50 in series [2] (ref Thoma et al., 2008) is 40 nM. Besides, in series [3], the “functional classification on the N119^3.35S CAM” value is reported as “inverse agonist”.
As for `Cl.c1nc2c(NCc3cn(CCCNCCCNC4CCCCC4)nn3)nc(N3CCNCC3)nc2[nH]1` [CX0298, N-Cyclohexyl-N’-(3-{4-[(2-piperazin-1-yl-9H-purin-6-ylamino)-methyl]-[1,2,3]triazol-1-yl}-propyl)-propane-1,3-diamine hydrochloride salt], the “functional classification on the N119^3.35A CAM” value in series [1] is “neutral antagonists”. Moreover, the half-inhibitory concentration (IC50) in series [4] was found to be 27.8 ± 1.9 nM; in series [5], 4.2 ± 0.3 nM. The CC50 at 72 h in series [6] and in series [7] was over 50000 nM each time.
Take `Cl.c1nc2c(NCC3CCC(CNCCCNC4CCCCC4)CC3)nc(N3CCNCC3)nc2[nH]1` (stereo not shown) [Compound B7, N-Cyclohexyl-N’-{4-[(2-piperazin-1-yl-9H-purin-6-ylamino)-methyl]-cyclohexylmethyl}-propane-1,3-diamine hydrochloride salt]: in series [1], the “functional classification on the N119^3.35A CAM” value is “neutral antagonists”. Further, the results for the IC50 in series [4] and in series [5] were 28 ± 2.7 nM and 2.4 ± 0.4 nM, respectively. For the same compound, the half-maximal cytotoxic concentration (CC50) at 72 h in series [6] and in series [7] was over 50000 nM throughout.
`c1cc(CN2CCCNCCNCCCNCC2)ccc1CN1CCCNCCNCCCNCC1` [AMD3100]: in series [1], the “signal as % maximum of the WT signaling levels” value is on record as ~ 83% and the “functional classification on the N119^3.35A CAM” value is listed as “partial agonism”. Also, the half-maximal inhibitory concentration (IC50) in series [2] (ref Schols et al., 1997) was 4 to 10 nM. Further, the “functional classification on N119^3.35A/S CAMs” value in series [8] is “partial agonist”.
